# From PubChem
# T cell modulator – T cell immune modulation candidate. 2C CD8+ T cell-vesicle binding, flow cytometry; active compounds read low. response (vesicle binding), % at 7 µM. actives 0.068% (n = 330,000);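 active = response, share of CD8 T cells binding vesicles, and their 90th percentile fluorescence all below set limits, cut at about 80% in these data, passing the limit was not always enough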;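 also: values below 100% mean blocked vesicle binding to the CD8+ T cells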
#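 Test system: purified 2C TCR transgenic mouse naive CD8+ T cells. Probe or stimulus: QL9-peptide-loaded Drosophila micro-vesicles bearing Ld, ICAM-1 and B7-1. Incubation: binding step 1.5 h, 37 °C, antibody labelling 20 min, ice. Measured by: flow cytometry of vesicle-bound cells.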
# ALR H2O2 inh – blocks human ALR sulfhydryl oxidase activity | purified ALR, DTT oxidation, H2O2 HRP-luminol luminescence | inhibition, % (no concentration beside the values) | actives 3.8% (n = 290,000);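 active = mean replicate inhibition above about 79%, with every replicate also reaching it, limit read from the data; inconclusive = only one of the two criteria met; inactive = mean below limit and not every replicate reaching it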
# Target sequence (P55789 whole entry, looked up): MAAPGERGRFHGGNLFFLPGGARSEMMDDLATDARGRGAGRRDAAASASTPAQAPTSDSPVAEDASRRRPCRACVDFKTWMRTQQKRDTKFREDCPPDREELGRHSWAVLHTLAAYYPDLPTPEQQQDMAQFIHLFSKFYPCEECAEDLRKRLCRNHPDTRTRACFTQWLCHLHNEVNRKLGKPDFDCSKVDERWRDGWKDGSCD
# Glyco luc inh – N-linked glycosylation inhibition; reporter increase, % at 12.5 µM; actives 0.23% (n = 360,000); D54 ERlucT glycosylation luciferase reporter, 24 h; percent of 100 nM tunicamycin response;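 active = mean luciferase reporter signal, scaled so untreated is 0 and the glycosylation-blocking control 100, at or above a set limit in every replicate; inconclusive = mean reaches the limit but not every replicate does; inactive = mean below the limit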;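 also: luciferase carries N-glycosylation sites so blocking glycosylation raises the light; 0% = median of neutral control wells and 100% = median of 100 nM tunicamycin wells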
# Numbers without * were called inactive; i = inactive; ? = inconclusive; / = not tested or not shown. The entries come from a sample that favours hits as a whole.
SMILES,T cell modulator,ALR H2O2 inh,Glyco luc inh
CN(c1cccc(Cl)c1)S(=O)(=O)c1cccc(C(=O)NC2=NCCS2)c1,318,98*,-2
COc1ccc(S(=O)(=O)Cc2ccc(C(=O)N3CCCC3)o2)cc1,322,94*,0
Cc1sc2nc(SCc3ccc(C(=O)O)cc3)n(Cc3ccco3)c(=O)c2c1C,135,12,5
N/C(=N\OC(=O)c1ccc2c(c1)OCO2)c1cccc([N+](=O)[O-])c1,191,64,-2
CCC(=O)Nc1ccc2ccccc2c1,387,-20,2
O=C1CSC(=S)N1/N=C/c1ccc(O)c(O)c1O,151,/,1
CCOC(=O)C1=NN2C(O)C3(C)CC(C(=O)OCC)=NN3C(O)C2(C)C1 (configuration not stated),/,/,0
CN(C)CC1CC/C(=C\c2ccc(O)cc2)C1=O (configuration not stated),/,/,-15
CN1C(=O)/C(=C/c2ccc(OC(=O)c3ccco3)cc2)SC1=S,240,1,0
O=C(CSc1nc2ccccc2o1)Nc1nc2ccccc2s1,344,-11,0
CCNC(=O)Nc1cc(OC)c(OC)cc1C(=O)O,98,-9,0
O=C(CSc1nc(NS(=O)(=O)c2ccccc2)cc(=O)[nH]1)Nc1ccccc1Cl,/,/,2
Cc1cc(F)ccc1N1CCC(N2CCN(CCC(C)C)C(CCO)C2)CC1 (configuration not stated),263,10,-3
CCCc1c(C)nc(N2CCN(c3cccc(OC)c3)CC2)[nH]c1=O,304,15,-1
COc1ccc(S(=O)(=O)Nc2cc(C)c(O)cc2C(C)C)cc1,i,43,-2
CCc1nc(SCC(=O)Nc2ccccc2Cl)n[nH]1,230,-2,0
C=CCNC(=O)Cn1c(=O)c2c(ncn2CCC(C)C)n(Cc2ccccc2)c1=O,217,-2,1
CC(C)C(=O)NC(C)C(c1cccs1)N1CCN(c2ccccc2)CC1 (configuration not stated),/,15,-2
CCOC(=O)c1ccc(N2C(=O)CC(Nc3ccc(O)cc3)C2=O)cc1 (configuration not stated),163,97*,4
O=C(NCC1COc2ccccc2O1)c1ccc(Cl)c(S(=O)(=O)N2CCCC2)c1 (configuration not stated),372,/,-3
CCn1cc(C(=O)NCC(OC)OC)c(=O)c2cc(S(=O)(=O)N3CCC(C)CC3)ccc21,295,-2,2
COc1cccc2c(SCC(=O)N/N=C/c3ccccc3)cc(C)nc12,339,99*,-1
COc1ccc(CCN(C)Cc2ccc(OCc3ccccc3)c(OC)c2)cc1OC,307,99*,0
CCN1C(=O)[C@H]2[C@@H](c3ccc(-c4ccc(Cl)c(Cl)c4)c(OC)c3)N3CCCC[C@@]3(C(=O)OC)[C@H]2C1=O,292,8,-2
COc1cc(C=C2C(=O)c3ccccc3C2=O)cc(OC)c1OC,239,97*,1
SMILES,T cell modulator,ALR H2O2 inh,Glyco luc inh
COc1ccccc1C#CC1=CC(=O)C[C@H](c2ccc(F)cc2)C1,/,/,-4
Cc1cc(-c2nnc(SCC(=O)Nc3nc(-c4ccccc4)cs3)o2)no1,0,99*,4
CCOC(=O)N1CCN(C(=O)CSCc2ccccc2C)CC1,187,4,0
Clc1cccc(Cl)c1CNc1ccc(N2CCCC2)cc1,322,-18,/
CCOc1cc(/C=C(\C#N)C(=O)NCc2cccnc2)ccc1O,259,88*,2
COc1ccc(N2C(=O)CC(NNc3ncc(Cl)cc3Cl)C2=O)cc1 (configuration not stated),275,84*,0
COC(=O)c1ccc(NC(=O)CSC2=NC(=O)C(c3ccccc3)C(=O)N2)cc1 (configuration not stated),266,99*,1
COc1ccccc1Nc1cc(C)nc2c(C)cccc12,/,/,3
Nc1ccccc1Sc1c[nH]c2ccccc12,861,99*,-4
CCc1ccc(NC(=O)CSc2nc3ccccc3nc2N2CCCC2)cc1,448,88*,-8
Cc1cc(N(C)C)ccc1N=Nc1ccc2ncccc2c1,124,94*,-10
OC[C@H]1O[C@@H](Oc2ccc(O)cc2)[C@H](O)[C@@H](O)[C@@H]1O,/,/,12
COc1ccc(-c2nc(NC(=O)c3ccc(OCC(=O)N4CCOCC4)c(OC)c3)sc2C)cc1,239,96*,-1
O=C(CNCC1CCCO1)Nc1ccccc1N1CCCCCC1 (configuration not stated),183,99*,-1
Cc1cccc(NC(=O)CSc2nc3[nH]ncc3c(=O)[nH]2)c1C,200,-1,4
NC(=S)NC(c1ccccc1)c1ccncc1 (configuration not stated),619,38,-1
O=C1CCC/C(=N/NC(=O)c2ccc(NS(=O)(=O)c3cccs3)cc2)C1,166,82*,0
Cc1ncc(CO)c(CNc2ccc(-c3nc4ccccc4[nH]3)cc2)c1O,145,98*,-10
Cn1c(=S)[nH]c2ccccc21,976,84*,2
COc1ccc(-c2cc(C(=O)NCC(c3ccccc3)N(C)C)c3ccccc3n2)cc1OC (configuration not stated),137,4,30*
Cc1ccc(S(=O)(=O)N2C[C@H]3C(=O)C[C@@H](c4cccs4)N(S(=O)(=O)c4ccc(C)cc4)[C@H]3C[C@H]2c2ccccc2)cc1,/,/,-6
CCNC(=O)C1CCCN(C(=O)c2ccc(C(F)(F)F)cc2)CC1 (configuration not stated),/,/,0
O=C1NC(c2cccc(OCc3ccccc3)c2)Nc2ccccc21 (configuration not stated),/,/,15
CCN(C(=O)CCCCC(=O)N(CC)c1ccccc1)c1ccccc1,373,-5,-1
Cc1ccc(C2CC2c2n[nH]c(=S)n2-c2ccc(C)cc2)cc1 (configuration not stated),/,36,-1
SMILES,T cell modulator,ALR H2O2 inh,Glyco luc inh
CCOc1ccc(/C=C2\SC(=S)N(CCC(=O)O)C2=O)cc1,108,3,-5
COc1ccc(CNC(=O)CN2C(=O)CSc3ccc(S(=O)(=O)N4CCOCC4)cc32)c(OC)c1,271,-1,1
O=C(O)CSc1c(-c2ccccc2)[nH]c2ccccc12,124,98*,2
COc1ccc(C)cc1NCc1cccc(OC)c1OC,i,57,-1
Cc1ccc(/C=C2\C(=N)N3N=C(CC(=O)N4CCOCC4)SC3=NC2=O)o1,252,92*,-1
CCNc1nc(NCC)n2c(SCC(=O)O)nnc2n1,299,-20,-2
CCS(=O)(=O)Nc1c(C(=O)OC)[nH]c2ccccc12,i,60,-1
